TbMetRS inhib = Trypanosoma brucei MetRS inhibition | purified T. brucei MetRS, ATP depletion, Kinase-Glo luminescence | inhibition, % at 11.9 µM | hit rate 0.4% among 360,000 | AID 624268;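 active means inhibition above a per-plate cutoff of the control wells' mean inhibition plus 3 SD, cut at about 5.5% in these data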;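 further: 0% = DMSO wells median and 100% = median of wells with control inhibitor compound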
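Dosing: 11.9 µM compound single dose, 0.9% DMSO; Assay system: purified T. brucei MetRS enzyme; Measured by: Kinase-Glo luciferase luminescence reporting remaining unconsumed ATP; Schedule: 15 min plus 2 h at 25 °C.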
PLC-gamma1 inh = blocks human PLC-gamma1 enzyme activity; inhibition, % at 12.2 µM; purified PLC-gamma1, fluorogenic substrate, fluorescence; hit rate 0.84% among 370,000; P19174; in the data active means inhibition above about 9.5%
Target sequence (P19174 whole entry, looked up): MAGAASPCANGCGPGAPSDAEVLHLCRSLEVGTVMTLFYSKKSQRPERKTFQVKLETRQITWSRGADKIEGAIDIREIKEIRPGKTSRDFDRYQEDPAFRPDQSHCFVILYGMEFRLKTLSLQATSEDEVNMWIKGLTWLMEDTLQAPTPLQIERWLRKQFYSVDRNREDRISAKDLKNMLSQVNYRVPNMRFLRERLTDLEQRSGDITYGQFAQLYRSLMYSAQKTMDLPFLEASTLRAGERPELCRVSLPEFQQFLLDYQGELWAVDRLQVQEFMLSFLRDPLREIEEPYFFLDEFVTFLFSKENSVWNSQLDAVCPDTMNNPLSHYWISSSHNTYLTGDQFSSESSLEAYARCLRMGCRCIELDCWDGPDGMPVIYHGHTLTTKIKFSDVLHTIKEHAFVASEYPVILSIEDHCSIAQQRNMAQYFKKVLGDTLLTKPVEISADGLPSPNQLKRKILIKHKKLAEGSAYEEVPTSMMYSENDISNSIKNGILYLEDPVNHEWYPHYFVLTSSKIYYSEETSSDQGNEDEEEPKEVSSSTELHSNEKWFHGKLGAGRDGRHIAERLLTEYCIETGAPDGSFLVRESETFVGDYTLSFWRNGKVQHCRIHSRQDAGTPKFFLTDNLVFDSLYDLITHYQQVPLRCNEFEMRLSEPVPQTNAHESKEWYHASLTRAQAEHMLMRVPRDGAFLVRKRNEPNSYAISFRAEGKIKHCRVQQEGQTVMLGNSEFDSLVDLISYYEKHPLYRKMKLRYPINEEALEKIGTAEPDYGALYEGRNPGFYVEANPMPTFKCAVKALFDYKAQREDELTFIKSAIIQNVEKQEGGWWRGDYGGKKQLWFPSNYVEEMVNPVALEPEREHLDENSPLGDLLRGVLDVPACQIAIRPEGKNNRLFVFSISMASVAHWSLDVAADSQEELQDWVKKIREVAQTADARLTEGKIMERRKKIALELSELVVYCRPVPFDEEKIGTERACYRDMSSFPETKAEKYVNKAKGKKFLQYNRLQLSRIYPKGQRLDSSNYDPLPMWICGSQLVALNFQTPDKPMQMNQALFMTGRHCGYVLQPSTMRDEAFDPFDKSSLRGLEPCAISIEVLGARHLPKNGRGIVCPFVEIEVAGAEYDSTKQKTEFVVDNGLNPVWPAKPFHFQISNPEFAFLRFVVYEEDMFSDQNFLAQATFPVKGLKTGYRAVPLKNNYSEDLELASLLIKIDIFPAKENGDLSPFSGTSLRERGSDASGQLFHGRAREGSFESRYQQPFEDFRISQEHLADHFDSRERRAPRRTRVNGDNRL
PLC-beta3 inh = blocks human PLC-beta3 enzyme activity | Q01970 | Purified PLC-beta3, fluorogenic substrate, fluorescence | inhibition, % at 12.2 µM | hit rate 0.18% among 370,000; in the data active means inhibition above about 11%;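 further: 0% = median of compound wells on plate and 100% = full blocker control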
ADAM17 inh = inhibits human ADAM17; recombinant ADAM17, EDANS/DABCYL FRET peptide cleavage; P78536; hit rate 0.83% among 370,000; inhibition, % at 6.95 µM;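 active means inhibition above the mean of compounds lying between control limits plus 3 SD, set per campaign, cut at about 8.5% in these data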;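 further: 0% = DMSO-only wells as the low control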
ADAM10 inh = inhibitors of human ADAM10; recombinant ADAM10, EDANS/DABCYL FRET peptide cleavage, 3 h; inhibition, % at 7 µM; hit rate 0.62% among 370,000;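 active means inhibition above a per-campaign cutoff equal to the mean of compounds falling between control-based bounds plus 3 SD, cut at about 20% in these data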;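 further: 0% = DMSO wells while the 100% control is not disclosed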
An asterisk follows results filed as active; . = not tested or not shown. The list is not random: actives were taken first. Their share in the collection is about 2.3%.

SMILES | TbMetRS inhib | PLC-gamma1 inh | PLC-beta3 inh | ADAM17 inh | ADAM10 inh
CCc1ccc(NC(=O)CN(c2ccc3c(c2)OCO3)S(=O)(=O)c2c(C)noc2C)cc1 | 0 | 3 | 4 | 2 | -9
O=C(O)c1cc(-c2ccccc2)nn1CC1CC(c2cccc([N+](=O)[O-])c2)=NO1 (configuration not stated) | . | 9.9* | 6 | 3 | -2
O=C(OCC(=O)N1CCN(Cc2ccccc2)CC1)c1cc(Cl)ccc1[N+](=O)[O-] | 0 | 2 | 3 | -1 | -2
Cc1ccc(N2C(=O)C3C(C2=O)N2C(c4cccs4)C4C(=O)N(c5ccc(C)cc5)C(=O)C4N2C3c2cccs2)cc1 (configuration not stated) | 0 | 9 | -18 | 13* | 12
CCn1c(COc2ccccc2)nnc1SCc1ccc(C#N)cc1 | -1 | 9.6* | 6 | 1 | 13
Cc1nc2ccccn2c1C(=O)N/N=C/c1ccc2c(c1)OCO2 | -1 | -3 | 0 | 4 | -7
CCCC(=O)NC(c1cccc([N+](=O)[O-])c1)c1ccc2cccnc2c1O (configuration not stated) | 0 | -4 | 2 | 7 | 26*
CC1(C)CC2CC(C)(CN2C(=O)COC(=O)c2ccccc2C(F)(F)F)C1 (configuration not stated) | 0 | 12* | -5 | 0 | -7
S=c1[nH]nc(C2CCCCC2)n1/N=C/C(Cl)=C\c1ccccc1 | 0 | -1 | -2 | 3 | 9
C=CC[C@@H](Cc1ccc(F)cc1)C(=O)OC[C@@H]1CCCN1C(=O)[C@H](CC=C)CC(=O)N[C@H](CO)Cc1ccccc1 | 0 | 9.7* | 12* | 15* | 16
COc1ccc(Cl)cc1NC(=S)Nc1cccnc1 | 0 | -2 | 2 | -5 | -5
CC(C)N(Cc1nc(-c2ccc(Cl)cc2)no1)C(=O)C(c1ccccc1)c1ccccc1 | 0 | 2 | 2 | 2 | 3
CCN1CCN(CC(=O)Nc2cc(S(=O)(=O)N(CC)c3ccccc3)ccc2Cl)CC1 | 0 | 9.5* | 3 | 0 | -5
COc1cc(C(=O)OCC(=O)NCCN2C(=O)CSC2=O)ccc1OCc1c(C)noc1C | 0 | -1 | -9 | -3 | -6
COc1ccc(NC(=O)N(C)C[C@H]2Oc3c(NC(=O)Nc4ccc(C(F)(F)F)cc4)cccc3C(=O)N([C@H](C)CO)C[C@@H]2C)cc1 | -1 | 2 | 4 | 9.9* | 19
O=C(/C=C/c1ccccc1)OCC(=O)N1CCCC1 | 0 | 11* | -6 | -2 | 2
Cc1ccc(C)c(-n2ccnc2SCC(=O)Nc2cccc(S(=O)(=O)NC3=NCCC3)c2)c1 | 0 | 3 | -4 | -3 | -14
CC1CC1C(=O)OCC(=O)Nc1ccc(S(=O)(=O)N2CCOCC2)cc1 (configuration not stated) | 0 | -3 | -4 | -2 | -7
COCC(=O)OC1CCn2c1nc1c2C(=O)C(C)=C(NC(C)=O)C1=O (configuration not stated) | 0 | 14* | 6 | -2 | -3
Oc1c(C(Nc2cccc(C(F)(F)F)c2)c2ccncc2)ccc2cccnc12 (configuration not stated) | -1 | -4 | -10 | 45* | 12
COc1ccc(CN(C)CCc2ccccn2)cc1OC | 0 | 11* | 13* | 3 | -3
CC1=NN(c2ccccc2)C(=O)C1=Cc1ccccc1 | 1 | 10* | 5 | -4 | -9
CC(=O)Nc1sc(C)c(C)c1C(=O)OCC(=O)NCc1ccc(Cl)cc1 | 0 | 12* | -4 | 3 | 4
CC(=O)Nc1cc(-c2ccccc2)cn2c(-c3ccc(F)cc3)cnc12 | 0 | -13 | -19 | -11 | -32
CCN(CC)S(=O)(=O)c1ccc(NC(=O)Nc2cccc(C(F)(F)F)c2)cc1 | 0 | 1 | 1 | 14* | 39*
SMILES | TbMetRS inhib | PLC-gamma1 inh | PLC-beta3 inh | ADAM17 inh | ADAM10 inh
O=C1CC(N2CCN(Cc3ccccc3)CC2)C(=O)N1c1ccc2c(c1)OCCO2 (configuration not stated) | 0 | 0 | 0 | -6 | 1
CN(c1ccccc1C(=O)Nc1cccc([N+](=O)[O-])c1)S(=O)(=O)c1ccccc1 | -1 | 1 | -1 | -2 | 5
COc1ccc(C(=S)N2CCCCCC2)cc1 | 0 | 9.9* | 2 | -2 | 2
CC1CCc2ccccc2N1CC(=O)Nc1cccc(S(=O)(=O)N2CCCC2)c1 (configuration not stated) | 0 | 5 | -1 | -2 | 0
S=C(NN=C(c1ccccc1)c1ccccn1)N(Cc1ccccn1)Cc1ccccn1 | 0 | -12 | -10 | 72* | 78*
COc1cccc(C2CC=C(C(=O)O)CN2S(=O)(=O)c2ccc(C)cc2)c1 (configuration not stated) | . | -3 | -2 | -3 | -4
CC(=O)c1ccc2c(c1)C1C=CCC1C(C(=O)O)N2 (configuration not stated) | 0 | 12* | -9 | 4 | 11
CC(=O)Nc1ccc(NCN2C(=O)[C@@H]3[C@H]4CC[C@H](C4)[C@@H]3C2=O)cc1 | 0 | -1 | 5 | 0 | 4
Nc1nccc(SCc2ccccc2)n1 | 0 | 2 | 0 | -1 | -13
Nc1nc(N)c2cc(S(=O)(=O)c3ccc4ccccc4c3)ccc2n1 | 0 | -120 | -196 | -16 | -53
FC(F)(F)COc1nc(N2CCOCC2)nc(N(c2ccccc2)c2ccccc2)n1 | 0 | 13* | -32 | 7 | 8
COc1ccccc1CNC(=O)COC(=O)c1ccc(Cl)c(N)c1 | 3 | -31 | -63 | -19 | -49
Oc1c(Cl)cc(Cl)cc1CNc1ccccn1 | 0 | -2 | 0 | 4 | 10
CCC(C)(C)C(=O)N1CCC(C(=O)NC2CCCc3ccccc32)CC1 (configuration not stated) | . | 1 | 1 | 0 | -1
CCN1C(=O)[C@H]2[C@@H](c3ccc(C(F)(F)F)cc3)N[C@]3(CCCN(Cc4ccco4)C3=O)[C@H]2C1=O | 0 | 0 | 0 | -1 | -2
O=C(O)Cc1c[nH]c2cccc(O)c12 | 0 | 25* | 10 | 1 | -3
CCN(CC)c1ccc(N=Nc2ncn[nH]2)cc1 | 0 | 3 | 12* | 2 | 4
CC[C@]1(c2ccccc2)C(=O)N(C(=O)OC)N1C(=O)OC | -1 | 9 | 9 | 10* | 9
O=C(c1ccc(F)cc1)c1cccc(C(=O)c2ccc(F)cc2)n1 | 0 | 3 | 11* | 2 | -7
Cc1ccc(OCC(=O)NNC(=O)c2ccc(NC(=O)C3CC3)cc2)c(C)c1 | 0 | -4 | -13 | -6 | -4
O=C(NCCSCc1c(F)cccc1Cl)Nc1ccccc1 | 7.8* | . | . | . | .
COc1ccc(S(=O)(=O)NCCC(=O)N2CCCN(C)CC2)cc1 | 0 | 6 | 0 | -2 | -2
Cc1noc(C)c1S(=O)(=O)N(C)C[C@@H]1OCc2cn(nn2)CCCC(=O)N([C@@H](C)CO)C[C@H]1C | 1 | 12* | 9 | 7 | 0
c1cc(-c2nnc3n2N=C(c2ccc4c(c2)OCO4)CS3)ccn1 | . | 4 | 0 | -2 | -13
